A selection: hits, their analogues and other compounds. The true share with any hit is near 2.5%.
MC4R barr agon = human MC4R agonism via beta-arrestin. P32245. U2OS MC4R beta-arrestin complementation, luminescence; percent of melanotan II response, DMSO zero. activation, % at 8.9 µM. 0.98% of 360,000 active;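 active = activation above a per-plate cutoff, the mean activation of sample wells on that plate plus 3 SD, cut at about 8% in these data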
MC4R antagonist = human MC4R antagonism in cAMP assay. P32245. MC4R-expressing cells, MTII-stimulated cAMP, LANCE TR-FRET. inhibition, % at 6.5 µM. 0.48% of 360,000 active. AID 540295;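 active = inhibition above its plate's cutoff, the mean of tested wells on that plate plus 3 SD, cut at about 29% in these data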
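Test system: U2OS cells stably expressing human melanocortin 4 receptor (MC4R); also added: Melanotan II challenge; compound: 6.5 µM single dose; timing: 30-min compound preincubation, 1-h Melanotan II challenge, 1-h detection, room temperature; signal: Eu-cAMP/anti-cAMP TR-FRET, emission 671 nm; repeats: one well per compound, no replicates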
NTR1 agonist = agonists of human neurotensin receptor NTR1. activation, % at 20 µM. 0.17% of 330,000 active. P30989. NTR1-U2OS beta-arrestin-GFP spot imaging, agonist mode;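 active = activation at or above 40% of the spot to cytoplasm intensity ratio, with at least 20 cells analyzed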
NR1D1 modulator = modulates human Rev-erb alpha binding to DNA | Rev-erbα–FITC-DNA binding, fluorescence polarization, 90 min | activity, % at 10 µM | 0.79% of 370,000 active | AID 1259318;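 active = activity above about 14%, limit read from the data; passing the limit was not always enough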
Target sequence (P20393 whole entry, looked up): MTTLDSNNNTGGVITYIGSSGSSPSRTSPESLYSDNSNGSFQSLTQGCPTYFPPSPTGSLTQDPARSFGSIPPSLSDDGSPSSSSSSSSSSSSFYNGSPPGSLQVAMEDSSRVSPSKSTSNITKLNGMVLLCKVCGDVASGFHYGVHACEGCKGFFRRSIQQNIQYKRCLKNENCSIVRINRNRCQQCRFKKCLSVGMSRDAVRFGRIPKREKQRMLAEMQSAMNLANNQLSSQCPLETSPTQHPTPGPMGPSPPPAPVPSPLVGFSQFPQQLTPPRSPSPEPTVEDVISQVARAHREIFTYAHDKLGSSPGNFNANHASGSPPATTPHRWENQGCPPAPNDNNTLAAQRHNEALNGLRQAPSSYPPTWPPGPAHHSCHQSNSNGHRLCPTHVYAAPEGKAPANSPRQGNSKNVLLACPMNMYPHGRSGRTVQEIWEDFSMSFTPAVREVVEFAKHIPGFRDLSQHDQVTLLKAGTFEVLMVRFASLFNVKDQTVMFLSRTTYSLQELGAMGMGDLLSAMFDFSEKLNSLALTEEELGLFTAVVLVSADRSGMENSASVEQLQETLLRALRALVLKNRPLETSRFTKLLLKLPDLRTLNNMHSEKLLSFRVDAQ
PG9 Ab binder = binds the HIV-1 gp120 antibody PG9 | TR-FRET gp120-PG9 antibody binding | inhibition, % at 6.7 µM | 0.43% of 360,000 active; in the data active = inhibition above about 8.5%
cAMP nonselect = counter-screen for MC4R antagonists: nonselective cAMP signaling inhibitors. parental U2OS, forskolin cAMP, LANCE TR-FRET. 26% of 1,600 active. shares compounds with MC4R antagonist. inhibition, % at 6.5 µM;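 active = mean inhibition over triplicates above the low-control well mean plus 3 SD, set per campaign, cut at about 13% in these data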;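 also: signal is single emission at 671 nm which falls as cellular cAMP rises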
MC4R antag conf = human MC4R cAMP antagonism confirmation | inhibition, % at 6.5 µM | MC4R-expressing cells, MTII-stimulated cAMP, TR-FRET | shares compounds with MC4R antagonist | 27% of 1,600 active; in the data active = inhibition above about 29%
Numbers stand for hits; - = inactive; . = not tested or not shown.

SMILES | MC4R barr agon | MC4R antagonist | NTR1 agonist | NR1D1 modulator | PG9 Ab binder | cAMP nonselect | MC4R antag conf
CS(=O)(=O)c1ccc2nc(NC(=O)c3cccc(Cl)c3)sc2c1 | - | - | - | - | - | . | .
CC(Sc1ccsc1[N+](=O)[O-])C(=O)NCc1ccccc1 (stereo unspecified) | . | . | - | - | - | . | .
C[C@H](O)[C@@H]1CN2CCc3c([nH]c4cccc(-c5ccccc5)c34)[C@@H]2C[C@@H]1N(C)C(=O)Nc1ccccc1 | . | . | . | - | . | . | .
O=C(Oc1cncc(Cl)c1)c1sccc1Cl | - | 32.8 | - | - | - | - | -
O=S(=O)(c1ccccc1)N1CCN(c2nnc(-c3ccccc3)c3ccccc23)CC1 | - | 30 | - | - | - | - | -
CCOc1ccc(OCC)c(NC(=O)CN(c2ccc(C)cc2)S(=O)(=O)c2c(C)noc2C)c1 | - | 32 | - | - | - | - | -
CCOC(=O)[C@@]12CCCC=C1N(CCc1ccc(Cl)cc1)C(=O)[C@H]2CC(=O)N1CCOCC1 | . | . | . | - | . | . | .
N[C@@H](CC(=O)N1CCn2c(nnc2C(F)(F)F)C1)Cc1cc(F)c(F)cc1F | . | . | . | - | . | . | .
CC1CCN(c2ccc(C(=O)O)cc2NS(=O)(=O)c2ccc(C(C)(C)C)cc2)CC1 | . | . | . | - | . | . | .
COC(=O)c1ccc(CNC(=O)COC(=O)CNS(=O)(=O)c2ccc(C)cc2)cc1 | - | - | . | - | - | . | .
C[C@H](CO)N1C[C@H](C)[C@@H](CN(C)S(=O)(=O)c2ccc(F)cc2)Oc2ccc(NS(=O)(=O)c3ccc(F)cc3)cc2C1=O | - | - | - | - | - | . | .
CS(=O)(=O)c1ccc(C(=O)OCC(=O)NC23CC4CC(CC(C4)C2)C3)cc1[N+](=O)[O-] | - | 50 | 68 | - | - | - | 62
COC(=O)Cc1nnn2c1[C@H](C)[C@H](c1ccccc1Br)OC[C@H](C)C2 | . | . | . | - | - | . | .
Cc1ccc(C=NNc2nc3c([nH]2)c(=O)n(C)c(=O)n3C)cc1 | - | 43 | . | - | - | - | -
c1ccc(CN2CCN(c3ncnc4c3[nH]c3ccccc34)CC2)cc1 | - | - | - | - | - | . | .
CC1CCCN(c2nc(-c3cccnc3)nc3scc(-c4ccccc4)c23)C1 (stereo unspecified) | - | 37 | - | - | - | - | -
O=C1O[C@@H](CO)[C@H](O)[C@@H](O)[C@@H]1O | . | . | . | - | . | . | .
O=C(OCCN1CCN(C2CN(Cc3cn(Cc4ccccc4F)nn3)S(=O)(=O)C2)CC1)c1cc2ccccc2o1 (stereo unspecified) | . | . | . | - | . | . | .
NS(=O)(=O)c1cccc(NC(=O)c2cccc3c(Br)cccc23)c1 | - | 43 | - | - | - | - | -
O=C1Nc2ccccc2SC1=Cc1ccccc1 | - | - | . | - | - | . | .
C=CCc1cccc2cc(C(=O)N3CCN(C(=O)c4ccccc4)CC3)c(=O)oc12 | - | 30 | - | - | - | - | -
O=C(NCc1ccccc1)[C@@H]1CCCN1C(=O)[C@H]1CCCN1C(=O)N1CCCCC1 | . | . | . | - | - | . | .
Cn1c(C2CCCCC2)nc2c1c(=O)[nH]c(=O)n2Cc1ccccc1 | - | 33.8 | - | - | - | - | -
CC(C)(C)c1ccc(OCCSc2nc3ccccc3n2CC(=O)O)cc1 | - | 33.8 | - | - | - | - | -
N#Cc1c([N+](=O)[O-])cc([N+](=O)[O-])cc1S(=O)(=O)Cc1ccccc1 | - | 88 | - | - | - | 34 | -
SMILES | MC4R barr agon | MC4R antagonist | NTR1 agonist | NR1D1 modulator | PG9 Ab binder | cAMP nonselect | MC4R antag conf
CN1C(=O)C[C@@](C#N)(C(=O)NCCc2ccccc2)[C@H]1c1ccccc1 | . | . | . | - | . | . | .
O=C(CSc1nccc(=O)[nH]1)Nc1ccccc1Sc1ccccc1 | - | 31 | - | - | - | - | -
COc1ccc(C(C(=O)NC2CCCCC2)N(Cc2cccnc2)C(=O)c2snc(C(N)=O)c2N)cc1 (stereo unspecified) | - | 31 | - | - | - | - | -
O=C(COC(=O)COc1cccc(F)c1)NCCC1=CCCCC1 | - | - | - | - | - | . | .
CCOC(=O)C1=C(C(=O)OCC)C2N(Cc3ccc(C#N)cc3)c3ccccc3[C@@]23C[C@@H](C(=O)OC)N(S(=O)(=O)c2ccc(C#N)cc2)C3=N1 (stereo partly specified) | . | . | . | - | - | . | .
CCCCOc1ccc(NC(=O)CN2CCN(CC)CC2)cc1 | - | - | - | - | - | . | .
Cc1ccc(S(=O)(=O)NCC(=O)NCC(=O)OCc2c(F)cccc2Cl)cc1 | - | 33 | - | - | - | 27 | 40
CCOc1ccc(C(=O)CCC(=O)NCC(=O)OCc2ccccc2)cc1OCC | - | 31.8 | - | - | - | - | -
O=C(/C=C/c1ccc(Cl)cc1)c1ccc([N+](=O)[O-])o1 | - | 40.4 | - | - | - | - | -
CCn1c(C(=O)O)c(CC(=O)Nc2ccc(Br)cc2C)c2ccccc21 | - | 29.4 | - | - | - | - | -
CCC(OC(=O)CNS(=O)(=O)c1ccccc1)C(=O)c1ccccc1 (stereo unspecified) | - | 37.3 | - | - | - | 16.7 | 30.7
COC(=O)[C@]12CCCCC=C1N(Cc1ccc(OC)cc1)C(=O)[C@@H]2CC(=O)N1CCN(C(=O)c2ccco2)CC1 | . | . | . | - | . | . | .
O=C(Cn1c(-c2cncs2)nc2ccccc21)NC1CCCCC1 | . | . | . | - | . | . | .
N=c1c2c(ncn1Cc1ccco1)Oc1cc(O)ccc1C2c1ccccc1 (stereo unspecified) | - | 33.1 | - | - | - | - | -
COc1cc(OC)c(C#N)c(S(=O)(=O)Cc2ccccc2)c1 | - | - | - | - | - | . | .
COc1ccc(C(CNC(=O)c2cc(F)c(F)c(F)c2F)N2CCOCC2)cc1 (stereo unspecified) | - | 31 | - | - | - | 19 | 36
COC(=O)C1=C(C)N(Cc2ccccc2C(F)(F)F)C(=NCc2ccc(OC)cc2)NC1c1ccc(C(F)(F)F)cc1 (stereo unspecified) | . | . | . | - | - | . | .
CC(=O)Nc1cccc(-c2cc(C(C)=O)c3n(c2=O)CCC3)c1 | . | . | . | - | . | . | .
COc1cc(OC)cc(-c2csc(N3CCC(C(N)=O)CC3)n2)c1 | . | . | . | - | . | . | .
O=C(NCCOc1ccccc1Cl)C(=O)NCCOc1ccccc1Cl | - | - | - | - | - | . | .
O=C(NCCc1ccc(F)cc1)c1cc2ccccn2n1 | . | . | . | - | . | . | .
COc1cc(OC)cc(Oc2ccc(S(=O)(=O)N3CCCCC3)cc2[N+](=O)[O-])c1 | - | 30 | - | - | - | - | -
COc1c(Cl)cnn(-c2ccc(C)cc2)c1=O | - | 34 | - | - | - | - | -
COc1ccc2c(c1)CN1C(=O)N(Cc3ccc(F)cc3)S(=O)(=O)CC21 (stereo unspecified) | . | . | . | - | . | . | .

Screening data (PubChem)
